From ChEMBL document CHEMBL3085674, “Synthesis of some dihydropyrimidine-based compounds bearing pyrazoline moiety and evaluation of their antiproliferative activity” (Eur J Med Chem, 2013)

What was measured:
Type in all cases: functional, cell-based
MDA-MB-231 = assay: Antiproliferative activity against human MDA-MB-231 cells after 72 hrs by cell titer glo assay; details: MDA-MB-231, 72 h
Method in brief: (§1)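 ATCC tumour cells kept in RPMI 1640 with 5% FBS, 2 mM glutamine, streptomycin and amphotericin at 37 °C, 5% CO2. Cells were trypsinised at 70–90% confluence and used only at >95% Trypan blue viability. Seeded at 5000 cells/well, rested 18–24 h, then dosed from DMSO stocks (0.1% DMSO final). ATP luminescence was read after 72 h. IC50 came from dose–response curves of 8 concentrations, four replicates each.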

MCF7 = assay: Antiproliferative activity against human MCF7 cells after 72 hrs by cell titer glo assay; details: MCF7, 72 h; method in brief: as §1
HT-29 = assay: Antiproliferative activity against human HT-29 cells after 72 hrs by cell titer glo assay; details: HT-29, 72 h; method in brief: as §1
A549 = assay: Antiproliferative activity against human A549 cells after 72 hrs by cell titer glo assay; details: A549, 72 h; method in brief: as §1

| IC50 (MDA-MB-231) | IC50 (MCF7) | IC50 (HT-29) | IC50 (A549) | Structure (SMILES) |
| --- | --- | --- | --- | --- |
| 12.8 µM | 18 µM | 14.7 µM | 1.76 µM | COc1ccc(C2CC(c3ccccc3)=NN2c2nc(-c3ccccc3)c(C#N)c(=O)n2C)cc1 (stereo unspecified) |
| 19.5 µM | 52.4 µM | 11 µM | 23.8 µM | COc1ccc(C2CC(c3ccccc3)=NN2c2nc(-c3ccc(Cl)cc3)c(C#N)c(=O)n2C)cc1 (stereo unspecified) |
| 20.9 µM | 36.8 µM | 13.7 µM | 27.8 µM | Cn1c(N2N=C(c3ccccc3)CC2c2ccc(F)cc2)nc(-c2ccc(Cl)cc2)c(C#N)c1=O (stereo unspecified) |
|  |  | 2.75 µM | 3.13 µM | COc1cccc2c1C(=O)c1c(O)c3c(c(O)c1C2=O)C[C@@](O)(C(=O)CO)C[C@@H]3O[C@H]1C[C@H](N)[C@H](O)[C@H](C)O1 [DOXORUBICIN] |
| 28.3 µM | 99.8 µM | 18.2 µM | 39.7 µM | COc1ccc(C2=NN(c3nc(-c4ccc(Cl)cc4)c(C#N)c(=O)n3C)C(c3ccc(OC)cc3)C2)cc1 (stereo unspecified) |
| 12.4 µM | 25.3 µM | 8.72 µM | 43.9 µM | Cn1c(N2N=C(c3ccc(Cl)cc3)CC2c2ccccc2)nc(-c2ccc(Cl)cc2)c(C#N)c1=O (stereo unspecified) |
| 3.99 µM | 35.4 µM | 2.49 µM | 52.9 µM | Cn1c(N2N=C(c3ccccc3)CC2c2ccccc2)nc(-c2ccccc2)c(C#N)c1=O (stereo unspecified) |
| 29.1 µM | 34.4 µM | 19.5 µM | 28.1 µM | Cn1c(N2N=C(c3ccccc3)CC2c2ccccc2)nc(-c2ccc(Cl)cc2)c(C#N)c1=O (stereo unspecified) |
| 19.3 µM | 116 µM | 10.5 µM | 35.6 µM | Cc1ccc(C2=NN(c3nc(-c4ccc(Cl)cc4)c(C#N)c(=O)n3C)C(c3ccc(F)cc3)C2)cc1 (stereo unspecified) |
| 24.8 µM | 27.3 µM | 15.1 µM | 35.6 µM | COc1ccc(C2CC(c3ccc(Cl)cc3)=NN2c2nc(-c3ccc(Cl)cc3)c(C#N)c(=O)n2C)cc1 (stereo unspecified) |
| 11.1 µM | 4.8 µM | 9.12 µM | 6.07 µM | COc1ccc(C2CC(c3ccc(Cl)cc3)=NN2c2nc(-c3ccccc3)c(C#N)c(=O)n2C)cc1 (stereo unspecified) |
| 16.2 µM | 127 µM | 9.42 µM | 26.5 µM | COc1ccc(C2=NN(c3nc(-c4ccccc4)c(C#N)c(=O)n3C)C(c3ccc(OC)cc3)C2)cc1 (stereo unspecified) |
| 28 µM | 3.28 µM | 19.2 µM | 3.25 µM | Cn1c(N2N=C(c3ccccc3)CC2c2ccc(Cl)cc2)nc(-c2ccccc2)c(C#N)c1=O (stereo unspecified) |
| 11.8 µM | 38.1 µM | 8.15 µM | 39.2 µM | Cn1c(N2N=C(c3ccccc3)CC2c2ccc(F)cc2)nc(-c2ccccc2)c(C#N)c1=O (stereo unspecified) |
| 5.1 µM | 23.1 µM | 4.62 µM | 2 µM | Cc1ccc(C2=NN(c3nc(-c4ccccc4)c(C#N)c(=O)n3C)C(c3ccc(F)cc3)C2)cc1 (stereo unspecified) |
| 25.1 µM | 46.3 µM | 15 µM | 24.7 µM | Cn1c(N2N=C(c3ccccc3)CC2c2ccc(Cl)cc2)nc(-c2ccc(Cl)cc2)c(C#N)c1=O (stereo unspecified) |
| 10.6 µM | 12.2 µM | 6.6 µM | 26.9 µM | Cn1c(N2N=C(c3ccc(Cl)cc3)CC2c2ccccc2)nc(-c2ccccc2)c(C#N)c1=O (stereo unspecified) |
